An excerpt weighted towards active compounds, which were near 2.6% of everything screened.
SENP1 FRET inh: blocks the human SENP1 SUMO protease catalytic domain; recombinant SENP1 catalytic domain, CyPet-SUMO1-YPet FRET cleavage; AID 624204; inhibition, % at 10 µM; 0.21% of 360,000 active; Q9P0U3;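 active = inhibition at least 30% at 10 µM, raw YFP signal under a set limit, fluorescence ratio 0.5 to 1.5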;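 also: 0% = enzyme with DMSO and 100% = no enzyme wells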
Target sequence (Q9P0U3 419-644 limits assumed): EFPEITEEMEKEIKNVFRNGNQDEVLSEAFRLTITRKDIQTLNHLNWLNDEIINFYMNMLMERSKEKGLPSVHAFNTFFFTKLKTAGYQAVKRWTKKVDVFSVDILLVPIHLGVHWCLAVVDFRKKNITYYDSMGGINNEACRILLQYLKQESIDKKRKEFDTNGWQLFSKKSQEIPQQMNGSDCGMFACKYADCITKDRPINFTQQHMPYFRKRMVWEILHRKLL
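material = recombinant human SENP1 catalytic domain, His6-tagged | quantity = 20 pM enzyme | reagent = 25 nM SUMO1 FRET substrate | compound dosing = 10 µM single point, 0.5% DMSO | timing = 50 min enzyme reaction, room temperature, light-protected | detection = FRET, CFP and YFP emission | control set = no-enzyme low, enzyme-DMSO high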
SENP8 block-1: inhibitors of human SENP8 protease; Q96LD8; recombinant SENP8, Nedd8 substrate fluorescence; inhibition, % at 20 µM; 0.64% of 360,000 active; AID 602440; in the data active = inhibition mostly above about 40%, no sharp cut-off; inactive = mostly below about 27%
SENP8 block-2: inhibitors of human SENP8 protease. purified SENP8, Z-RLRGG-aminoluciferin cleavage, luminescence. Q96LD8. 1.2% of 330,000 active. AID 2540. inhibition, % at 10 µM; in the data active = inhibition above about 50%
SENP7 block: inhibitors of human SENP7 protease; recombinant SENP7, Z-RLRGG-aminoluciferin luminescence, 40 min; inhibition, % at 5 µM; 1.5% of 330,000 active; AID 434973;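 active = inhibition above about 50% at the single test dose, limit read from the data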;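 also: plate controls were DMSO with enzyme for no effect and no enzyme buffer wells for full effect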
Target sequence (Q9BQF6 706-1050 limits assumed): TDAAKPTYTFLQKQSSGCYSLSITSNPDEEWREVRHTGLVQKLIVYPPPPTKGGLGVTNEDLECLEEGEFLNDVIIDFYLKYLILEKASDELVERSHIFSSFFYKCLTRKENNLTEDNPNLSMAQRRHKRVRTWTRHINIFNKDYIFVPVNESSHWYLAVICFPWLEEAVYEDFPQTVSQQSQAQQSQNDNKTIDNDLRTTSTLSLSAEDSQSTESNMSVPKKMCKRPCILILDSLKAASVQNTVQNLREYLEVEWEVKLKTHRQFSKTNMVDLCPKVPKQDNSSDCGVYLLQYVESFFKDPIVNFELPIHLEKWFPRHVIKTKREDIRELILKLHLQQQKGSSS
SENP6 inh: inhibitors of human SENP6 protease; 1.8% of 330,000 active; Recombinant SENP6 catalytic domain, aminoluciferin luminescence; Q9GZR1; inhibition, % at 10 µM;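 active = inhibition above about 50% at the single tested dose, limit read from the data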;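 also: plate controls were DMSO wells with enzyme for no effect and DMSO wells lacking enzyme for full effect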
Platelet DG rel: platelet dense granule release activity; human platelet-rich plasma, SFLLRN dense granule ATP release, luminescence; inhibition, %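 (compounds screened at 7.5 µM in platelet-rich plasma)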; 0.22% of 300,000 active; AID 1663;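 active = mean replicate score, as percent of positive control, at or above 50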
SENP8 conf: human SENP8 inhibition, confirmed; shares compounds with SENP7 block; 40% of 6,200 active; Recombinant SENP8, Z-RLRGG-aminoluciferin luminescence, 60 min; AID 488912; inhibition, % at 12.5 µM;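 active = mean inhibition across replicates above about 50%, limit read from the data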
SENP6 conf: human SENP6 inhibition, confirmed; inhibition, % at 12.5 µM; shares compounds with SENP7 block; 58% of 6,200 active; recombinant SENP6, Z-RLRGG-aminoluciferin luminescence
SENP7 confirm: confirmation of human SENP7 protease inhibitors. shares compounds with SENP7 block. recombinant SENP7, Z-RLRGG-aminoluciferin luminescence, 40 min. inhibition, % at 12.5 µM. 69% of 6,200 active. AID 488917
Casp3 SENP sel: caspase-3 inhibition (SENP selectivity assay). shares compounds with SENP7 block. purified caspase-3, Z-DEVD-aminoluciferin luminescence, 60 min. inhibition, % at 12.5 µM. 60% of 6,200 active. AID 488918;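 active = mean inhibition above about 50%, limit read from the data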;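 also: plate controls were enzyme with DMSO for no effect and wells without caspase-3 for full effect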
Luc interf: counter-screen for SENP inhibitors: luminescence interference | Pre-incubated SENP8/Z-RLRGG-aminoluciferin, luciferase luminescence interference | inhibition, % at 12.5 µM | shares compounds with SENP7 block | AID 488919 | 39% of 6,200 active;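 active = mean inhibition above about 50% when retested at one dose, limit read from the data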;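 also: plate controls were DMSO wells with completed reaction for no effect and substrate without enzyme for full effect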
* marks the source's active call; other numbers are inactive results; / = no result shown.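 The calls were made as follows, unless noted: active = mean inhibition above about 50% in the one-dose retest (limit read from the data); inactive = the rest.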

SMILES	SENP1 FRET inh	SENP8 block-1	SENP8 block-2	SENP7 block	SENP6 inh	Platelet DG rel	SENP8 conf	SENP6 conf	SENP7 confirm	Casp3 SENP sel	Luc interf
O=C(Nc1cccc([N+](=O)[O-])c1)c1ccccc1	0	14	-8	9	14	-1	/	/	/	/	/
CC1CCN(c2nc3ccccc3nc2C(C#N)C(=O)NC2CCCCC2)CC1 (centres undefined)	/	/	-2	-5	-1	8	/	/	/	/	/
O=[N+]([O-])c1cc(/C=N\Nc2nc(-c3ccccc3)cs2)ccc1O	3	20	-1	-3	3	0	/	/	/	/	/
CCOC(=O)C1=C(C)Nc2nc3ccccc3n2C1c1ccccc1 (centres undefined)	0	-59	-1	4	-2	3	/	/	/	/	/
O=C(NCCc1ccccc1)c1ccc2c(c1)OCO2	0	16	30	57*	57*	3	52*	48	82*	78*	57*
Cn1cccc1C(=O)NCCc1ccccc1	0	11	36	57*	67*	13	43	44	80*	83*	59*
COc1ccc(CNC(=O)[C@@H](NC(=O)C2CCN(C(=O)[C@@H]3CCCN3C(=O)OC(C)(C)C)CC2)C(C)C)cc1	4	7	-18	-12	-17	2	/	/	/	/	/
CO/N=C/c1ccc(N2CCOCC2)c([N+](=O)[O-])c1	4	1	-6	2	-6	3	/	/	/	/	/
CCn1c(=O)n(Cc2ccco2)c(=N)c2c3c(sc21)COC(C)(C)C3	4	6	-3	2	-8	1	/	/	/	/	/
O=C(Nc1ncccc1O)c1cc2ccccc2o1	-20	-31	31	68*	67*	27	63*	63*	85*	87*	68*
Cc1ccc(S(=O)(=O)CC(=O)Nc2ncc([N+](=O)[O-])s2)cc1	-15	8	0	13	7	-6	/	/	/	/	/
O=C1c2ccc3c4c(ccc(c24)C(=O)N1NC(=O)C(F)(F)F)CC3	0	-252	4	-14	-14	4	/	/	/	/	/
CC(=O)Oc1c(C)cc(Cl)cc1C(=O)Nc1ccc([N+](=O)[O-])cc1Cl	0	18	24	98*	84*	8	9	8	10	24	14
COc1ccc2cc3cc(C(=O)N4CCCC(C)C4)oc3nc2c1 (centres undefined)	1	-393	59*	83*	80*	5	22	16	20	28	2
COc1ccc2nc(-c3cccc(N)c3)[nH]c2c1	-3	-489	58*	82*	77*	28	70*	71*	94*	88*	67*
O=C(COc1ccc(C(F)(F)F)cc1[N+](=O)[O-])Nc1cccc(C(F)(F)F)c1	-1	21	-8	6	-13	-10	/	/	/	/	/
O=C(O)c1cccc(OCc2ccccc2Cl)c1	1	8	79*	75*	94*	-6	86*	86*	97*	82*	89*
O=C(O)c1ccc(Nc2cnc3ccccc3n2)cc1	-4	-70	88*	97*	93*	26	92*	92*	100*	97*	87*
Cc1ccccc1NC(=O)Cc1nc(COC(=O)Cc2ccccc2F)cs1	-2	6	0	-2	-17	/	/	/	/	/	/
O=C(Nc1ccc2ccccc2n1)c1ccccc1Cl	0	5	89*	95*	88*	4	94*	94*	102*	94*	33
CC1Cc2ccccc2N1C(=O)c1ccc(Br)o1 (centres undefined)	1	12	/	/	/	14	/	/	/	/	/
CC(CCc1ccccc1)NC(=O)C(Cc1ccccc1)NS(=O)(=O)c1cccs1 (centres undefined)	0	13	5	80*	2	2	-30	-18	-8	-6	-9
CC(=O)c1ccc(NC(=O)c2c(C)nn(-c3ccccc3)c2Cl)cc1	0	12	-7	-18	-9	-7	/	/	/	/	/
CCOC(=O)CC1C(=O)NCCN1Cc1cccc(C(F)(F)F)c1 (centres undefined)	1	-1	10	2	-10	8	/	/	/	/	/
CCCCn1c(O)c(/C=C2\C=NN=C2c2ccccc2)sc1=S	-9	19	-7	-10	-2	-1	/	/	/	/	/
SMILES	SENP1 FRET inh	SENP8 block-1	SENP8 block-2	SENP7 block	SENP6 inh	Platelet DG rel	SENP8 conf	SENP6 conf	SENP7 confirm	Casp3 SENP sel	Luc interf
COc1cccc(CC(=O)NC2CCCN(Cc3ccc(Cl)cc3)C2)c1 (centres undefined)	2	18	0	-14	1	-3	/	/	/	/	/
O=C1CCC(C(=O)Nc2nnc(C3CC3)s2)=NN1	1	3	3	0	-18	4	/	/	/	/	/
O=C(Nc1cccc(Cl)c1Cl)c1ccncc1	3	14	-11	-10	-20	-3	/	/	/	/	/
O=c1cc(-c2ccc3c(c2)OCO3)oc2ccccc12	-1	-334	-4	77*	-9	0	-3	-2	32	8	-4
O=c1c(-c2ccc3c(c2)OCCO3)coc2cc(O)cc(O)c12	-1	32	50*	58*	67*	3	76*	73*	89*	58*	70*
Cc1cccc(NC(=S)Nc2cccc3ccccc23)c1	-18	-401	89*	46	91*	0	-6	-3	-8	6	7
COc1ccc(Cn2c(O)c(C=Nc3ccccc3)c3ccccc3c2=O)cc1	-53	28	-1	20	36	2	/	/	/	/	/
c1ccc2sc(-c3ccc4c(c3)OCO4)nc2c1	-1	-278	96*	100*	97*	/	98*	100*	103*	98*	95*
O=C(N=c1nc2ccccn2s1)c1ccccc1	3	-6	59*	96*	94*	47	54*	59*	66*	54*	26
CC(CCc1ccccc1)NC(=O)CN1CCN(c2ccc(O)cc2)CC1 (centres undefined)	0	9	7	5	24	1	/	/	/	/	/
CN1C(c2ccc(F)cc2)=CS/C1=C(/C#N)c1nnc(N2CCOCC2)n1-c1ccccc1	0	29	-9	3	-1	4	/	/	/	/	/
Fc1ccc(-c2nnc(NC3=NCCCCC3)o2)cc1	2	19	89*	98*	91*	64*	11	95*	102*	98*	75*
